Measured values from ChEMBL document CHEMBL4334464, “From Phenylthiazoles to Phenylpyrazoles: Broadening the Antibacterial Spectrum toward Carbapenem-Resistant Bacteria” (J Med Chem, 2019).
Values after ≈ are worked out from the molar mass of the structure shown. Active and inactive are the calls of the source. No cut-off for these calls is given here.

Assays:
[1] = system: Escherichia coli; assay: Antimicrobial activity against Escherichia coli JW55031 harboring deltatolC mutant after 18 to 20 hrs in aerobic condition by CLSI protocol based broth microdilution assay; assay type: functional
[2] = system: Escherichia coli; assay: Antibacterial activity against Escherichia coli BW25113 clinical isolates after 18 to 20 hrs in aerobic condition by CLSI-based broth microdilution assay; assay type: functional
[3] = system: Klebsiella pneumoniae; assay: Antibacterial activity against Klebsiella pneumoniae BAA-1706 clinical isolates after 18 to 20 hrs in aerobic condition by CLSI-based broth microdilution assay; assay type: functional
[4] = system: Acinetobacter baumannii; assay: Antibacterial activity against Acinetobacter baumannii ATCC 19606 clinical isolates after 18 to 20 hrs in aerobic condition by CLSI-based broth microdilution assay; assay type: functional; settings: ATCC 19606 = CIP 70.34 = JCM 6841
[5] = system: Pseudomonas aeruginosa; assay: Antibacterial activity against Pseudomonas aeruginosa ATCC 15442 clinical isolates after 18 to 20 hrs in aerobic condition by CLSI-based broth microdilution assay; assay type: functional
[6] = system: Staphylococcus aureus; assay: Bactericidal activity against methicillin-resistant Staphylococcus aureus NRS123-USA400 clinical isolates at 5 times MIC incubated over 24 hrs followed by replating on tryptic soy agar plate and further incubated for 18 to 20 hrs by time kill assay; assay type: functional, organism-based
[7] = system: Enterococcus faecium; assay: Antibacterial activity against vancomycin-resistant Enterococcus faecium ATCC 700221 clinical isolates after 18 to 20 hrs in aerobic condition by CLSI-based broth microdilution assay; assay type: functional
[8] = system: Streptococcus pneumoniae; assay: Antibacterial activity against methicillin-resistant Streptococcus pneumoniae ATCC 700677 clinical isolates after 18 to 20 hrs by CLSI-based broth microdilution assay; assay type: functional
[9] = system: Staphylococcus aureus; assay: Antibacterial activity against vancomycin-resistant Staphylococcus aureus isolate 12 after 18 to 20 hrs in aerobic condition by CLSI-based broth microdilution assay; assay type: functional
[10] = system: Enterococcus faecalis; assay: Antibacterial activity against vancomycin-resistant Enterococcus faecalis ATCC 51299 clinical isolates after 18 to 20 hrs in aerobic condition by CLSI-based broth microdilution assay; assay type: functional
[11] = system: Staphylococcus aureus; assay: Antibiofilm activity against methicillin-resistant Staphylococcus aureus NRS384-USA300 clinical isolates assessed as inhibition of biofilm formation at 0.5 times MIC incubated for 24 hrs by crystal violet staining based spectrophotometric method relative to control; assay type: functional
[12] = system: Listeria monocytogenes; assay: Antibacterial activity against Listeria monocytogenes ATCC 19111 after 18 to 20 hrs in aerobic condition by CLSI-based broth microdilution assay; assay type: functional
[13] = system: Clostridioides difficile; assay: Antibacterial activity against Clostridium difficile ATCC BAA 1870 incubated for 48 hrs in anaerobic condition by CLSI-based broth microdilution assay; assay type: functional; settings: ATCC BAA 1870, 48 h
[14] = system: Staphylococcus aureus; assay: Antibacterial activity against methicillin-resistant Staphylococcus aureus NRS123-USA400 infected in mouse J774 cells assessed as reduction in intracellular bacterial cells at 2 times MIC incubated for 24 hrs followed by re-plating on TSA plate and measured after 18 to 22 hrs relative to control; assay type: functional
Method in brief: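 J774 murine macrophages were infected with MRSA USA400 and then treated at 2×MIC for 24 h, in triplicate. The read-out was percent reduction in intracellular colony-forming units versus untreated infected cells.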

[15] = system: Streptococcus pneumoniae; assay: Antibacterial activity against cephalosporin-resistant Streptococcus pneumoniae ATCC 51916 clinical isolates after 18 to 20 hrs by CLSI-based broth microdilution assay; assay type: functional
[16] = system: Staphylococcus aureus; assay: Antibacterial activity against vancomycin-resistant Staphylococcus aureus isolate 10 after 18 to 20 hrs in aerobic condition by CLSI-based broth microdilution assay; assay type: functional
[17] = system: Salmonella enteritidis; assay: Antibacterial activity against Salmonella enteritidis ATCC 14028 infected in mouse J774 cells assessed as reduction in intracellular bacterial cells at 2 times MIC incubated for 24 hrs followed by re-plating on TSA plate and measured after 18 to 22 hrs relative to control; assay type: functional; settings: Salmonella enterica subsp. enterica serovar Enteritidis
Method in brief: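 J774 murine macrophages infected with Salmonella enteritidis ATCC 14028, then treated at 2×MIC for 24 h, in triplicate. Read-out is the percent reduction in intracellular colony forming units versus the untreated control.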

[18] = system: Staphylococcus aureus; assay: Antibacterial activity against methicillin-resistant Staphylococcus aureus NRS384-USA300 clinical isolates after 18 to 20 hrs in aerobic condition by CLSI protocol based broth microdilution assay; assay type: functional
[19] = system: Escherichia coli; assay: Antibacterial activity against carbapenem-resistant Escherichia coli BAA-2452 clinical isolates after 18 to 20 hrs in aerobic condition by CLSI-based broth microdilution assay; assay type: functional
[20] = system: Acinetobacter baumannii; assay: Antibacterial activity against carbapenem-resistant Acinetobacter baumannii ATCC BAA 1605 clinical isolates after 18 to 20 hrs in aerobic condition by CLSI-based broth microdilution assay; assay type: functional
[21] = system: Klebsiella pneumoniae; assay: Antibacterial activity against carbapenem-resistant Klebsiella pneumoniae ATCC BAA-2146 clinical isolates after 18 to 20 hrs in aerobic condition by CLSI-based broth microdilution assay; assay type: functional
[22] = system: Pseudomonas aeruginosa; assay: Antibacterial activity against carbapenem-resistant Pseudomonas aeruginosa ATCC 1744 clinical isolates after 18 to 20 hrs in aerobic condition by CLSI-based broth microdilution assay; assay type: functional
[23] = system: Escherichia coli; assay: Antibacterial activity against carbapenem-resistant Escherichia coli BAA-2469 clinical isolates after 18 to 20 hrs in aerobic condition by CLSI-based broth microdilution assay; assay type: functional
[24] = system: Klebsiella pneumoniae; assay: Antibacterial activity against carbapenem-resistant Klebsiella pneumoniae ATCC BAA-1705 clinical isolates after 18 to 20 hrs in aerobic condition by CLSI-based broth microdilution assay; assay type: functional
[25] = system: Salmonella enterica; assay: Antibacterial activity against Salmonella enterica NR-170 clinical isolates after 18 to 20 hrs in aerobic condition by CLSI-based broth microdilution assay; assay type: functional
[26] = system: Salmonella enteritidis; assay: Antibacterial activity against Salmonella enteritidis ATCC 14028 clinical isolates after 18 to 20 hrs in aerobic condition by CLSI-based broth microdilution assay; assay type: functional; settings: Salmonella enterica subsp. enterica serovar Enteritidis
[27] = system: Escherichia coli; assay: Antibacterial activity against Escherichia coli ATCC 25922 clinical isolates after 18 to 20 hrs in aerobic condition by CLSI-based broth microdilution assay; assay type: functional
[28] = system: Enterobacter cloacae subsp. cloacae; assay: Antibacterial activity against Enterobacter cloacae subsp. cloacae ATCC BAA-1143 clinical isolates after 18 to 20 hrs in aerobic condition by CLSI-based broth microdilution assay; assay type: functional
[29] = system: Acinetobacter baumannii; assay: Antibacterial activity against Acinetobacter baumannii ATCC BAA 1141 clinical isolates after 18 to 20 hrs in aerobic condition by CLSI-based broth microdilution assay; assay type: functional
[30] = system: Escherichia coli; assay: Antibacterial activity against Escherichia coli ATCC 35150 clinical isolates after 18 to 20 hrs in aerobic condition by CLSI-based broth microdilution assay; assay type: functional
[31] = system: Acinetobacter baumannii; assay: Antibacterial activity against Acinetobacter baumannii NR 17785 clinical isolates after 18 to 20 hrs in aerobic condition by CLSI-based broth microdilution assay; assay type: functional
[32] = system: Salmonella enteritidis; assay: Antibacterial activity against Salmonella enteritidis ATCC 13076 clinical isolates after 18 to 20 hrs in aerobic condition by CLSI-based broth microdilution assay; assay type: functional; settings: Salmonella enterica subsp. enterica serovar Enteritidis
[33] = system: Acinetobacter baumannii; assay: Antibacterial activity against Acinetobacter baumannii NR 17786 clinical isolates after 18 to 20 hrs in aerobic condition by CLSI-based broth microdilution assay; assay type: functional
[34] = system: Shigella flexneri; assay: Antibacterial activity against Shigella flexneri ATCC 9199 clinical isolates after 18 to 20 hrs in aerobic condition by CLSI-based broth microdilution assay; assay type: functional
[35] = system: Klebsiella pneumoniae; assay: Antibacterial activity against Klebsiella pneumoniae BAA-1144 clinical isolates after 18 to 20 hrs in aerobic condition by CLSI-based broth microdilution assay; assay type: functional
[36] = system: Salmonella typhimurium; assay: Antibacterial activity against Salmonella typhimurium ATCC 700720 after 18 to 20 hrs in aerobic condition by CLSI-based broth microdilution assay; assay type: functional; settings: Salmonella enterica subsp. enterica serovar Typhimurium

## C/C(=N/NC(=N)N)c1sc(-c2ccc(C#Cc3ccccc3)cc2)nc1C
[1]
  Activity: inactive
[2]
  Activity: inactive
[3]
  Activity: inactive
[4]
  Activity: inactive
[5]
  Activity: inactive

## CN[C@H](CC(C)C)C(=O)N[C@H]1C(=O)N[C@@H](CC(N)=O)C(=O)N[C@H]2C(=O)N[C@H]3C(=O)N[C@H](C(=O)N[C@H](C(=O)O)c4cc(O)cc(O)c4-c4cc3ccc4O)[C@H](O)c3ccc(c(Cl)c3)Oc3cc2cc(c3O[C@@H]2O[C@H](CO)[C@@H](O)[C@H](O)[C@H]2O[C@H]2C[C@](C)(N)[C@H](O)[C@H](C)O2)Oc2ccc(cc2Cl)[C@H]1O [VANCOMYCIN]
[6]
  Activity: Active
[7]
  MIC: > 64 µg/mL
[8]
  MIC: 1 µg/mL (≈ 0.69 µM)
[9]
  MIC: 64 µg/mL (≈ 44.2 µM)
[10]
  MIC: 32 µg/mL (≈ 22.1 µM)
[11]
  inhibition (INH): 18%
[12]
  MIC: 2 µg/mL (≈ 1.38 µM)
[13]
  MIC: 1 µg/mL (≈ 0.69 µM)
[14]
  Activity: inactive
[15]
  MIC: 2 µg/mL (≈ 1.38 µM)
[16]
  MIC: > 64 µg/mL

## NC[C@H]1O[C@H](O[C@H]2[C@H](O)[C@@H](O[C@H]3O[C@H](CO)[C@@H](O)[C@H](N)[C@H]3O)[C@H](N)C[C@@H]2N)[C@H](O)[C@@H](O)[C@@H]1O
[17]
  Activity: inactive

## CCCCC#Cc1ccc(-n2ncc(/C(C)=N/NC3=NCCN3)c2C)cc1
[1]
  MIC: 4 µg/mL (≈ 11 µM)
[18]
  MIC: 2 µg/mL (≈ 5.52 µM)

## CCCCC#Cc1ccc(-n2ncc(/C(C)=N/NC(=N)N)c2C)cc1
[1]
  MIC: 4 µg/mL (≈ 11.9 µM)
[18]
  MIC: 2 µg/mL (≈ 5.94 µM)

## CCN(CC)CC#Cc1ccc(-n2ncc(/C(C)=N/NC3=NCCN3)c2C)cc1
[1]
  MIC: > 128 µg/mL
[18]
  MIC: > 128 µg/mL

## C/C(=N\NC1=NCCN1)c1cnn(-c2ccc(C#CC(C)(C)O)cc2)c1C
[1]
  MIC: 16 µg/mL (≈ 43.9 µM)
[18]
  MIC: 32 µg/mL (≈ 87.8 µM)

## CCCCCCC#Cc1ccc(-n2ncc(/C(C)=N/NC(=N)N)c2C)cc1
[1]
  MIC: 8 µg/mL (≈ 21.9 µM)
[18]
  MIC: 2 µg/mL (≈ 5.49 µM)

## C/C(=N\NC1=NCCN1)c1cnn(-c2ccc(C#CC3CCCCC3)cc2)c1C
[1]
  MIC: 4 µg/mL (≈ 10.3 µM)
[18]
  MIC: 4 µg/mL (≈ 10.3 µM)

## CCCCCCC#Cc1ccc(-n2ncc(/C(C)=N/NC3=NCCN3)c2C)cc1
[1]
  MIC: 8 µg/mL (≈ 20.5 µM)
[18]
  MIC: 4 µg/mL (≈ 10.2 µM)

## C[C@@H](O)[C@H]1C(=O)N2C(C(=O)O)=C(S[C@@H]3CN[C@H](C(=O)N(C)C)C3)[C@H](C)[C@H]12 [MEROPENEM]
[19]
  MIC: 32 µg/mL (≈ 83.4 µM)
[20]
  MIC: 32 µg/mL (≈ 83.4 µM)
[21]
  MIC: 64 µg/mL (≈ 167 µM)
[22]
  MIC: 16 µg/mL (≈ 41.7 µM)
[23]
  MIC: 32 µg/mL (≈ 83.4 µM)
[24]
  MIC: 32 µg/mL (≈ 83.4 µM)

## GENTAMICIN
[25]
  MIC: 1 µg/mL
[26]
  MIC: 1 µg/mL
[27]
  MIC: 1 µg/mL
[3]
  MIC: 8 µg/mL
[28]
  MIC: 1 µg/mL
[29]
  MIC: 4 µg/mL
[30]
  MIC: 1 µg/mL
[31]
  MIC: > 64 µg/mL
[4]
  MIC: 16 µg/mL
[32]
  MIC: 1 µg/mL
[33]
  MIC: 64 µg/mL
[34]
  MIC: 1 µg/mL
[35]
  MIC: 16 µg/mL
[36]
  MIC: 1 µg/mL
[5]
  MIC: 2 µg/mL

## C/C(=N\NC1=NCCN1)c1cnn(-c2ccc(C#CC(C)(C)C)cc2)c1C
[1]
  MIC: 16 µg/mL (≈ 44.1 µM)
[11]
  inhibition (INH): 62%
[18]
  MIC: 16 µg/mL (≈ 44.1 µM)
